# PTEN del growth: growth suppressors of cells with PTEN tumor suppressor deletion; HCT116 PTEN-null viability, CellTiter-Glo, 60 h; hits give low values; viability, % at 10 µM; hit rate 1.2% among 140,000;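 active = viability at or below a set limit, 4 SD under the median of all tested compounds, cut at about 3.7% in these data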;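 also: PTEN knockout HCT116 line with beta catenin targeted HCT116 as companion control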
# HUVEC inhibit: blocks proliferation of human endothelial cells; hit rate 1.1% among 86,000; viability, % at 10 µM (by protocol); HUVEC proliferation, CellTiter-Glo luminescence, 72 h; hits give low values;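 active = viability at or below 30%; inactive = viability above 30%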
# bCat KO growth: beta-catenin-lacking colon tumor cell growth suppression | HCT116 beta-catenin knockout viability, CellTiter-Glo, 60 h; hits give low values | viability, % at 10 µM | hit rate 1.5% among 140,000 | AID 818;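 active = viability at or under a set limit, the compound median less 4 SD, cut at about 6% in these data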
# H69AR growth 86K: growth inhibitors of human H69AR lung tumor cells | H69AR lung tumor viability, ATP luminescence, 72 h; hits give low values | viability, % at 10 µM | hit rate 6% among 85,000 | AID 598;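 active = viability at or below 40%; inactive = viability above 40%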;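 also: multidrug resistant small cell line overexpressing MRP-1 efflux transporter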
# Lung fibro prol: blocks proliferation of human lung fibroblasts; AID 719; LL 47 human lung fibroblast viability, ATP luminescence; hits give low values; viability, % at 10 µM; hit rate 1.1% among 85,000;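 active = viability at or below 50% in the single dose screen; inactive = viability above 50%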;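 also: compound exposure lasted 72 h before the ATP readout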
#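 material = human LL 47 lung fibroblast cells | dosing = compounds added from tenfold dosing solution, 0.1% DMSO final | timing = overnight cell rest, 72 h compound treatment at 37 °C | measured by = CellTiter-Glo luminescence measuring cellular ATP | evaluation = % viability versus median cells-only luminescence | control set = cell-only wells, no compound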
# Hits are given with their value; i = inactive; nt = not tested or not shown. Only a selection was taken, and hits are over-represented in it overall.
SMILES,PTEN del growth,HUVEC inhibit,bCat KO growth,H69AR growth 86K,Lung fibro prol
O=C(/C=C/c1ccccc1)c1ccc2c(c1)OCCCCO2,i,nt,3.5,nt,nt
Cc1ccccc1NC(=O)c1c(O)c2cccc3c2n(c1=O)CC3,nt,i,nt,i,i
CCC(=O)Nc1nonc1-c1nc2ccccc2n1Cc1cccc2ccccc12,i,i,i,24,i
CC1CCN(c2nc(/C=C/c3ccccc3)nc3ccccc23)CC1,i,nt,i,nt,nt
c1ccc(-c2nnc3sc(-c4cc5ccccc5o4)nn23)cc1,i,i,i,31.8,i
COc1ccc(NC2=NC(=S)N(c3ccccc3C)C23CCCCC3)cc1,i,nt,i,nt,nt
CC(=O)c1c(C)nc(-c2ccc3c(c2)OCO3)n1O,i,i,i,i,i
CC1=C/C(=C\c2ccc3c(c2)OCO3)C(=O)S1,i,i,i,i,i
COc1cccc(C2CC(c3c(-c4ccccc4)c4cc(Cl)ccc4[nH]c3=O)=NN2S(C)(=O)=O)c1OC (stereo not drawn),i,i,i,21.9,i
CCCCNS(=O)(=O)c1ccc(NC(=O)c2c(-c3ccccc3Cl)noc2C)cc1,i,i,i,33,i
COc1cc(NC(=O)CSc2nccc(C)n2)c(C)cc1[N+](=O)[O-],i,nt,i,nt,nt
CC(=O)n1cc(C(C[N+](=O)[O-])SCCN)c2ccccc21 (stereo not drawn),i,22,i,1.6,24
O=C(Nc1ccc(F)cc1F)NC1CC(=O)N(Cc2ccccc2)C1 (stereo not drawn),i,i,i,i,i
Cc1ccc(NC(=O)C2(NC(=O)c3ccccn3)CCCCC2)cc1Br,i,nt,i,nt,nt
CCCCN(CCCC)C(=S)NC(=O)c1ccccc1Cl,i,nt,i,nt,nt
Cc1cccc(-c2nnc(NC(=O)c3ccc(Cl)cc3)o2)c1,i,3.2,i,25.4,i
CCCOc1ccc(C2c3c(oc4ccccc4c3=O)C(=O)N2CCCN2CCOCC2)cc1 (stereo not drawn),i,nt,i,nt,nt
N#C/C(=C\c1ccc(N2CCOCC2)o1)c1ccccc1,i,nt,i,nt,nt
c1ccc(-c2ccc(-c3nc(-c4ccccn4)no3)cc2)cc1,i,i,i,34,42
CCc1nn(C(C)C(=O)NCCN2CCN(c3cccc(C)c3C)CC2)c(=O)c2cc3occc3n12 (stereo not drawn),i,nt,2.5,nt,nt
COC(=O)c1ccc2c(c1)NC(=O)C(N1CCCC1)S2 (stereo not drawn),i,nt,i,nt,nt
O=[N+]([O-])c1ccc(Oc2cccc(Br)c2)c2ccncc12,i,i,i,18,i
CCOc1cc(/C=C2/C(=O)ON=C2C)ccc1OCc1ccc(F)cc1,i,nt,i,nt,nt
Cc1ccccc1NC(=O)c1c(O)c2cccc3c2n(c1=O)CCC3,nt,i,nt,30.9,i
COc1ccc(-c2cc(C(=O)N3CCN(c4ncccn4)CC3)c3ccccc3n2)c(OC)c1,i,nt,i,nt,nt
SMILES,PTEN del growth,HUVEC inhibit,bCat KO growth,H69AR growth 86K,Lung fibro prol
Cc1ccc(NC(C#N)c2ccccc2OCc2ccccc2)cc1 (stereo not drawn),i,nt,i,nt,nt
O=C(CC1CCCCC1)c1c(O)c2ccccc2oc1=O,i,3.2,i,i,i
COc1ccc(Cl)cc1NC(=O)NC(C)c1ccncc1 (stereo not drawn),i,i,i,i,i
Cn1c(SCC(=O)Nc2ccc3c(c2)OCCO3)nnc1-c1ccccn1,i,i,i,i,i
O=S(=O)(c1ccc2nc(COc3ccccc3)[nH]c2c1)N1CCOCC1,i,i,i,i,i
COc1ccccc1NC(=O)Cn1nnc(-c2ccccc2NC(=O)c2cccs2)n1,i,i,i,30,i
CN(C)c1ccc(/C=C/C(=O)c2ccccc2)cc1[N+](=O)[O-],1.4,nt,1.8,nt,nt
Cc1cccc(NC(=S)NNC(=O)CCn2cc(C)cn2)c1,i,nt,i,nt,nt
O=c1c2ccccc2nc(/C=C/c2ccc([N+](=O)[O-])o2)n1CCCO,1.3,nt,1.5,nt,nt
CCOc1ccc(NC(=O)c2ccncc2)cc1,i,i,i,i,i
CCn1c(C(=O)NCc2cccnc2)cc2sc(Cl)cc21,i,nt,i,nt,nt
O=S(=O)(c1cccc(-c2nc3ccccc3s2)c1)N1CCOCC1,i,i,i,i,i
CC(=O)Nc1ccccc1OCC(=O)NCCc1ccc(Cl)cc1Cl,i,nt,i,nt,nt
CC(=O)/C(=N/Nc1ccccc1C)N1CCOCC1,i,nt,i,nt,nt
CC1Cc2cc(/C(O)=C3\C(=O)C(=O)N(CCN(C)C)C3c3ccccc3F)ccc2O1 (stereo not drawn),i,nt,i,nt,nt
Cc1cc(C)n(-c2nc(NCCCO)c3c4c(sc3n2)CCCC4)n1,i,17,i,4.9,i
OC(CNCC1CCCO1)Cn1c2ccc(Cl)cc2c2cc(Cl)ccc21 (stereo not drawn),2.1,2.2,1.5,1.0,2.4
Cc1sc2c(c1C)CN(Cc1ccco1)CN2C(=O)c1ccccc1,nt,i,nt,i,i
N#Cc1c(NC(=O)c2ccccc2Cl)n(Cc2ccccc2)c2nc3ccccc3nc12,i,nt,i,nt,nt
O=C(c1ccc2c3c(cccc13)C(=O)N(O)C2=O)N1CCCCC1,i,i,i,25,i
CSc1cc(-c2ccccc2)n(Cc2ccc(Cl)cc2Cl)c(=O)c1C#N,i,i,i,35.8,i
O=C(Nc1cc(N2CCOCC2)ncn1)NC1(C(F)(F)F)Oc2ccccc2O1,i,i,i,27,i
Cc1ccc(NC(=O)COC(=O)C2CC3C=CC2C3)cc1S(=O)(=O)N1CCCCC1 (stereo not drawn),i,nt,i,nt,nt
COc1ccc(CCNC(=O)COC(=O)c2ccco2)cc1OC,i,i,i,i,i
NC(=O)C1CCN(c2nc(C3CC3)nc3c2nnn3Cc2ccccc2)CC1,i,i,i,i,i
SMILES,PTEN del growth,HUVEC inhibit,bCat KO growth,H69AR growth 86K,Lung fibro prol
CCC(NC(=O)Nc1nnc(C(F)(F)F)s1)(C(F)(F)F)C(F)(F)F,2.5,23,2.1,6.0,29
COc1ccccc1CCNCc1ccc(OC)c(OCc2ccccc2)c1,i,nt,i,nt,nt
COc1ccc(CCNC(=O)c2ccc3c(=O)n(Cc4ccco4)c(=S)[nH]c3c2)cc1OC,i,i,i,11,i
Cc1c(C(=O)OCc2ccccc2)[nH]c2c1C(=O)CC(c1ccco1)C2 (stereo not drawn),i,22.1,i,25.6,27.3
COC(=O)/C(=C\Nc1ccc(OC)cc1)NC(=O)c1ccc(Cl)cc1Cl,i,i,i,36,i
CC(C)(C)Nc1nc(NC(C)(C)C)nc(-n2ccnc2)n1,i,i,i,31,i
Cc1cc(C)c2nc(N3CCC(C(=O)NCCCN4CCCCC4)CC3)sc2c1,2.3,4.0,3.1,i,2.7
CCC(C)NS(=O)(=O)c1ccc(NS(=O)(=O)c2ccc(F)cc2)cc1 (stereo not drawn),i,i,i,i,i

# Assay outcomes: PubChem, SRMLSC
